42 compounds from ChEMBL document CHEMBL1140683, “N-4-Pyrimidinyl-1H-indazol-4-amine inhibitors of Lck: indazoles as phenol isosteres with improved pharmacokinetics” (Bioorg Med Chem Lett, 2007) can be followed below.

Each structure is given as a SMILES string. A value given as a limit tells only on which side of the number the result lay.

The target of series [1] is Proto-oncogene tyrosine-protein kinase LCK (Mus musculus, UniProt P06240). The series can be described thus: Inhibition of murine Lck by TR-FRET assay.
Sequence of Proto-oncogene tyrosine-protein kinase LCK (P06240 whole entry): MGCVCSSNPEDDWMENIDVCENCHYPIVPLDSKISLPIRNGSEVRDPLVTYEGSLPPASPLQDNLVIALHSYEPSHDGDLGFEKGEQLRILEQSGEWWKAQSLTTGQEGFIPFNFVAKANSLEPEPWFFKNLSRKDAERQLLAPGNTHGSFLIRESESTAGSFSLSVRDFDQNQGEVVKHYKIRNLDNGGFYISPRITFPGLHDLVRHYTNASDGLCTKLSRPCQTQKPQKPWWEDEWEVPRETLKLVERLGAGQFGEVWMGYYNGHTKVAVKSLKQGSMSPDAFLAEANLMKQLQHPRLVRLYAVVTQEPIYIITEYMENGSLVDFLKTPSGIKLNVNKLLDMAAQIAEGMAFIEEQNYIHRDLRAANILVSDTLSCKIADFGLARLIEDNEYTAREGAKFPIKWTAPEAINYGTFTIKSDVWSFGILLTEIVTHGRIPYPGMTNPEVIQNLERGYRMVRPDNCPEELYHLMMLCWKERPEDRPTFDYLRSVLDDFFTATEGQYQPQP
The target of series [2] is Tyrosine-protein kinase BTK (Homo sapiens, UniProt Q06187). The series can be described thus: Inhibition of Btk.
Sequence of Tyrosine-protein kinase BTK (Q06187 whole entry): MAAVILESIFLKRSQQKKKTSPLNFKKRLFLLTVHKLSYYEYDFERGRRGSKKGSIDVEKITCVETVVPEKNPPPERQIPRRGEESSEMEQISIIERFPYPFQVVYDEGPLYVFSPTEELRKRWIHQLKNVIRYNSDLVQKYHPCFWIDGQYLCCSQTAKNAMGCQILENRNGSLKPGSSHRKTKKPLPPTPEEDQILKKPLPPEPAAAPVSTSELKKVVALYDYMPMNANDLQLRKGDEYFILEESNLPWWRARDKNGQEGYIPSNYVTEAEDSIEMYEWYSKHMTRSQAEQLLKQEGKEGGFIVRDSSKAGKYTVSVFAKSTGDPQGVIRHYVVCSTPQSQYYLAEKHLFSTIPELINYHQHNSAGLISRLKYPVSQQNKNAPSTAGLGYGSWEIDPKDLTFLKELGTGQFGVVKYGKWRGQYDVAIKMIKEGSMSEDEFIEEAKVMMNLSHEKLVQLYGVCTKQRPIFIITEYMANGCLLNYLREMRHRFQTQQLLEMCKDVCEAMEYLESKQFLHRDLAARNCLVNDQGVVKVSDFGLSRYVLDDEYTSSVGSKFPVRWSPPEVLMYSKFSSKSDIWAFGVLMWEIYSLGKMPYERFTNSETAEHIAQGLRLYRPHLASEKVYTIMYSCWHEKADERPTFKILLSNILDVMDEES
Series [3] has as its target Tyrosine-protein kinase Lyn (Homo sapiens, UniProt P07948). Description: Inhibition of Lyn.
In series [4] the target is T1, Tyrosine-protein kinase TXK (Homo sapiens, UniProt P42681).
T1 sequence (P42681 whole entry): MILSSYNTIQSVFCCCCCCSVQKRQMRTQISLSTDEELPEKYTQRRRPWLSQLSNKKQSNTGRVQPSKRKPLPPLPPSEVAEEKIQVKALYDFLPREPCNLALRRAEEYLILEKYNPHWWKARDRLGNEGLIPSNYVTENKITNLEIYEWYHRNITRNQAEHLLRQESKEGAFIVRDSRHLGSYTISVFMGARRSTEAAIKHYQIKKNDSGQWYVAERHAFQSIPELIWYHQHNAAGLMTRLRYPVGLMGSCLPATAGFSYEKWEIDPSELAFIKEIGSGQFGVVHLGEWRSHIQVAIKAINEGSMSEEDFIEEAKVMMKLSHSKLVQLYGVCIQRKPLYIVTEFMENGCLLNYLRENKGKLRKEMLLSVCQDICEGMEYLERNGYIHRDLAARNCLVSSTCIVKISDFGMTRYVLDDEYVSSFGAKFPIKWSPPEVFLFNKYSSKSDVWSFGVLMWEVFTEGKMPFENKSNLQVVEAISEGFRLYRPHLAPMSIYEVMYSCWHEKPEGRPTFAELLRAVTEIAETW
Description: Inhibition of Txk.

Series [5] can be described thus: Plasma clearance in BALB/c mouse at 1 mg/kg, iv. Also noted: dose 1 mg/kg, route intravenous. The class given is ADME, organism-based. In short, it runs like this: (§1)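 Blood sampled over 8 h. Plasma protein-precipitated with acetonitrile, dried under nitrogen, reconstituted in 10:90 acetonitrile:water. Quantified by LC-MS/MS on an ODS3 column with a 0.1% formic acid water/acetonitrile gradient.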

The nature of series [6]: Volume of distribution at steady state in BALB/c mouse at 1 mg/kg, iv. Format: ADME, organism-based. Also noted: dose 1 mg/kg, route intravenous. The following applies: in vivo, read-out: Vdss. Summed up: as §1
Series [7] in a line: Half life in BALB/c mouse at 1 mg/kg, iv. The class given is ADME, organism-based. More on the design: dose 1 mg/kg, route intravenous. The following applies: in vivo. Summed up:
as §1

Series [8] is described as follows: AUC (0 to t) in BALB/c mouse at 1 mg/kg, iv. As to conditions: plasma. Format: ADME, organism-based. Also noted: dose 1 mg/kg, route intravenous. In short, it runs like this:
as §1

The nature of series [9]: AUC (0 to t) in BALB/c mouse at 1 mg/kg, po. The class given is ADME, organism-based. The following applies: plasma. Also noted: dose 1 mg/kg, route oral. Summed up:
as §1

Series [10] in a line: Oral bioavailability in BALB/c mouse at 1 mg/kg, po. The class given is ADME, organism-based. As to conditions: in vivo. In short, it runs like this: as §1
The target in series [11] is Tyrosine-protein kinase SYK (Homo sapiens, UniProt P43405).
The target of series [12] is Tyrosine-protein kinase Lck (Homo sapiens, UniProt P06239). Description: Inhibition of human Lck by TR-FRET assay.
Sequence of Tyrosine-protein kinase Lck (P06239 whole entry): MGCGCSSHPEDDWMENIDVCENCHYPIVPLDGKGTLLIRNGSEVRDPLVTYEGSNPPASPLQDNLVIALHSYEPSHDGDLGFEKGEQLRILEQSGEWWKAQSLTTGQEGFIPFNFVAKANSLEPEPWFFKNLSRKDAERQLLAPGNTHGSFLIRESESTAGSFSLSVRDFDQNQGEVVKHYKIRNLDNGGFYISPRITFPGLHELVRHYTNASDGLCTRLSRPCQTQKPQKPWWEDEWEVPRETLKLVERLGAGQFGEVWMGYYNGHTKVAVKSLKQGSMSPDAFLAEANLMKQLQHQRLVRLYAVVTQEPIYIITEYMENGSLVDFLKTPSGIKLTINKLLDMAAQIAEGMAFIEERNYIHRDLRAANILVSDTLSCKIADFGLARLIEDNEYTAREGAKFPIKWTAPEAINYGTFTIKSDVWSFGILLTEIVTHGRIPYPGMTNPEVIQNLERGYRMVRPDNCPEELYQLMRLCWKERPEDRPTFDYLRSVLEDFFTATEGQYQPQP
Series [13] in a line: Plasma clearance in BALB/c mouse at 2.5 mg/kg, iv. Format: ADME, organism-based. Also noted: dose 2.5 mg/kg, route intravenous. Summed up:
as §1

Series [14] in a line: Volume of distribution at steady state in BALB/c mouse at 2.5 mg/kg, iv. Format: ADME, organism-based. The following applies: in vivo, read-out: Vdss. Also noted: dose 2.5 mg/kg, route intravenous. Summed up: as §1
A short description of series [15]: Half life in BALB/c mouse at 2.5 mg/kg, iv. Format: ADME, organism-based. More on the design: dose 2.5 mg/kg, route intravenous. The following applies: in vivo. Summed up:
as §1

Series [16] can be described thus: AUC (0 to t) in BALB/c mouse at 2.5 mg/kg, iv. Format: ADME, organism-based. Also noted: dose 2.5 mg/kg, route intravenous. The following applies: plasma. Summed up:
as §1

Series [17] is described as follows: AUC (0 to t) in BALB/c mouse at 10 mg/kg, po. As to conditions: plasma. More on the design: dose 10 mg/kg, route oral. The class given is ADME, organism-based. In short, it runs like this: as §1
Series [18] can be described thus: Oral bioavailability in BALB/c mouse at 10 mg/kg, po. Format: ADME, organism-based. The following applies: in vivo. In short, it runs like this:
as §1

Sequence of Tyrosine-protein kinase Lyn (P07948 whole entry): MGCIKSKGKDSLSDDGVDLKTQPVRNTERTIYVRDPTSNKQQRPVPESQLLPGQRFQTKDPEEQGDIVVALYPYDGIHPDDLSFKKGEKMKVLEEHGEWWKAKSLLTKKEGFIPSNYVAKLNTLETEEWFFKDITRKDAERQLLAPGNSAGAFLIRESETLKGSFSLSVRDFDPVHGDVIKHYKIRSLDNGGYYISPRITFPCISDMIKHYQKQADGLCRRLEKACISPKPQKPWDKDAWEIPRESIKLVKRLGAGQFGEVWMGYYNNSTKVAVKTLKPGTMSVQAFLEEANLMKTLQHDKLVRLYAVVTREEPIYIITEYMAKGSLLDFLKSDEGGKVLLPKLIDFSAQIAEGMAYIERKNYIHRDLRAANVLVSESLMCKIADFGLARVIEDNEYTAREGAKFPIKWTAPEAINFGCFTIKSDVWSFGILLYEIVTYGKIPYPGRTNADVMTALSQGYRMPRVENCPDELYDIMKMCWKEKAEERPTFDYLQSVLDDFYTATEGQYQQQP

`Cc1ccc2[nH]ncc2c1Nc1ccnc(Nc2cccc(S(N)(=O)=O)c2)n1`: the 50% inhibitory concentration (IC50) in series [1] amounted to 19 nM; in series [2], 69 nM; in series [3], 430 nM; in series [4], 220 nM; in [11] it was 620 nM. The same compound came in with a clearance in [5] of 22.4 mL/min/kg. Moreover, in series [6], the Vd amounted to 0.7 L/kg. The compound further showed a half-life in series [7] of 31.8 min. For the same compound, the values for the AUC(0-t) in series [8] and in series [9] were 743 ng·h/mL and 190 ng·h/mL, respectively. Besides, in [10], the bioavailability was 25%. For `Cc1ccc(C(=O)N(C)C)cc1Nc1ccnc(Nc2cccc(C(N)=O)c2)n1`, the IC50 in [1] is 9300 nM.

In series [1], `Cc1ccc(NS(C)(=O)=O)cc1Nc1ccnc(Nc2cccc(C(N)=O)c2)n1` came in with an IC50 of 7700 nM. The same measure, in the same setting: the same measure for `COc1cccc(Nc2ccnc(Nc3cccc(C(N)=O)c3)n2)c1`: 2700 nM; for `CC(=O)N(C)c1cccc(Nc2ccnc(Nc3cccc(C(N)=O)c3)n2)c1`: 1800 nM. For `Cc1ccc(O)cc1Nc1ccnc(Nc2cccc(C(N)=O)c2)n1`, the IC50 in series [12] stood at 14 nM; in series [1], 13 nM; in series [2], 9 nM; in series [3], 3 nM; in series [4], 2 nM. Compound `NC(=O)c1cccc(Nc2nccc(Nc3cccc(O)c3)n2)c1` returned a half-inhibitory concentration (IC50) in [1] of 130 nM. This lies in the sub-micromolar range. On to `NC(=O)c1cccc(Nc2nccc(Nc3ccc(F)cc3F)n2)c1`, for which the IC50 in series [1] is 1100 nM. Against the preceding compound, the IC50 is about 8.5-fold higher. In the case of `Cc1ccc(O)cc1Nc1ccnc(Nc2cccc(S(N)(=O)=O)c2)n1`, the IC50 in [1] stood at 8.5 nM; in [3] it was 1 nM; in series [4], 0.4 nM; in series [11], 4 nM. In series [13], this compound showed a clearance of 65.5 mL/min/kg. Moreover, in [14], the Vd was found to be 0.3 L/kg. For the same compound, the half-life in [15] was 7.2 min. Besides, the area under the curve AUC(0-t) worked out at 635 ng·h/mL in series [16] and 2 ng·h/mL in [17]. The bioavailability in [18] is under 1%. Take `NS(=O)(=O)c1cccc(Nc2nccc(Nc3ccc(F)cc3F)n2)c1`: half-maximal inhibition in [1] (IC50) required 350 nM.

In [1], `Cn1cnc2ccc(Nc3ccnc(Nc4cccc(C(N)=O)c4)n3)cc21` came in with a concentration for half-maximal inhibition (IC50) of 16000 nM.

For `Cc1cccc(O)c1Nc1ccnc(Nc2cccc(C(N)=O)c2)n1`, in [1], the IC50 worked out at 100 nM. This IC50 is about 160-fold lower than that of the compound before. For `Cc1ccc(F)cc1Nc1ccnc(Nc2cccc(C(N)=O)c2)n1`, the IC50 in [1] is 270 nM.

With `COc1ccc(C)c(Nc2ccnc(Nc3cccc(C(N)=O)c3)n2)c1`, half-maximal inhibition in series [1] (IC50) required 86 nM. `Cc1ccc(N)cc1Nc1ccnc(Nc2cccc(C(N)=O)c2)n1` displayed a half-inhibitory concentration (IC50) in series [1] of 97 nM. In series [1], `Cc1ccc(Nc2ccnc(Nc3cccc(C(N)=O)c3)n2)cc1O` came in with an IC50 of 190 nM. Take `NC(=O)c1cccc(Nc2nccc(Nc3cc(O)ccc3Br)n2)c1`: the IC50 in series [1] was determined as 41 nM.

`Cc1cc(O)ccc1Nc1ccnc(Nc2cccc(C(N)=O)c2)n1` gave an IC50 in series [1] of 40 nM. With `Cn1cnc2cc(Nc3ccnc(Nc4cccc(C(N)=O)c4)n3)ccc21`, it took 1800 nM to reach half-maximal inhibition in [1] (IC50). In the case of `NC(=O)c1cccc(Nc2nccc(Nc3ccc4nn[nH]c4c3)n2)c1`, the IC50 in series [1] is 4400 nM. On to `NC(=O)c1cccc(Nc2nccc(Nc3cccc4ncccc34)n2)c1`, for which the concentration for half-maximal inhibition (IC50) in series [1] came out at 560 nM. The compound `Cn1ncc2c(Nc3ccnc(Nc4cccc(C(N)=O)c4)n3)cccc21` had a concentration for half-maximal inhibition (IC50) in [1] of 1600 nM. `Cc1ccc2c(cnn2C)c1Nc1ccnc(Nc2cccc(C(N)=O)c2)n1` came in with an IC50 in series [1] of 2800 nM. Regarding `Cc1nc2c(Nc3ccnc(Nc4cccc(C(N)=O)c4)n3)cccc2[nH]1`, in series [1], it took 5600 nM to reach half-maximal inhibition (IC50). Still for that read-out and setting: the same measure for `Cc1cc(Nc2ccnc(Nc3cccc(C(N)=O)c3)n2)c2cn[nH]c2c1`: 520 nM; for `Cc1ccc(Nc2ccnc(Nc3cccc(C(N)=O)c3)n2)c2cn[nH]c12`: 55 nM; for `NC(=O)c1cccc(Nc2nccc(Nc3cccc4cn[nH]c34)n2)c1`: 1400 nM. Regarding `Cc1ccc2[nH]ncc2c1Nc1ccnc(Nc2cccc(C(N)=O)c2)n1`, the IC50 came to 12 nM in [1]; 97 nM in series [2]; 40 nM in series [3]; 28 nM in series [4]; 220 nM in [11]. In series [1], `NC(=O)c1cccc(Nc2nccc(Nc3ccc4[nH]ncc4c3)n2)c1` came in with an IC50 of 3000 nM. This counts as single-digit micromolar. Same read-out and setting: the same measure for `NS(=O)(=O)c1cccc(Nc2nccc(Nc3cccc4[nH]ncc34)n2)c1`: 33 nM; for `Cc1ccc(Cl)cc1Nc1ccnc(Nc2cccc(C(N)=O)c2)n1`: 380 nM. In [1], `COc1ccc(C)c(Nc2ccnc(Nc3cccc(S(N)(=O)=O)c3)n2)c1` yielded a half-maximal inhibitory concentration (IC50) of 54 nM. This IC50 is about 7-fold lower than that of the compound before. `NC(=O)c1cccc(Nc2nccc(Nc3ccc4ncsc4c3)n2)c1`: in series [1], the IC50 is 3000 nM.

In the case of `Cc1cc(O)cc(Nc2ccnc(Nc3cccc(C(N)=O)c3)n2)c1`, the IC50 in [1] is 73 nM. Same read-out and setting: the same measure for `CC(C)c1ccc(O)cc1Nc1ccnc(Nc2cccc(C(N)=O)c2)n1`: 880 nM; for `Cn1ncc2ccc(Nc3ccnc(Nc4cccc(C(N)=O)c4)n3)cc21`: 8200 nM; for `NC(=O)c1cccc(Nc2nccc(Nc3cccc(F)c3)n2)c1`: 3300 nM. `Cc1ccc(C(N)=O)cc1Nc1ccnc(Nc2cccc(C(N)=O)c2)n1` had a concentration for half-maximal inhibition (IC50) in series [1] of 1300 nM.

As for `Cc1ccccc1Nc1ccnc(Nc2cccc(C(N)=O)c2)n1`, the concentration for half-maximal inhibition (IC50) in series [1] came to 89 nM. Compound `Cc1ccc(CN)cc1Nc1ccnc(Nc2cccc(C(N)=O)c2)n1` displayed an IC50 in [1] of 3400 nM.

In [1], `NC(=O)c1cccc(Nc2nccc(Nc3cccc4nn[nH]c34)n2)c1` gave an IC50 of 490 nM.

`NC(=O)c1cccc(Nc2nccc(Nc3cccc4[nH]ncc34)n2)c1` [GW782612X] came in with an IC50 in series [1] of 100 nM.
